For series [1], the system named is Mycobacterium tuberculosis. Briefly: Antitubercular activity against Mycobacterium tuberculosis H37Rv after 4 weeks by agar proportion method. It is filed as functional. The conditions noted are these: 672 h. The procedure, abridged:
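Agar proportion method on Middlebrook 7H10 agar slants with OADC; compounds in DMSO added at 0.1 mL per 1.9 mL medium. Inoculum was H37Rv grown on L–J medium and suspended in saline with 0.05% Tween-80, ~10^5 bacilli per tube. Incubated 37 °C for 4 weeks; MIC is the lowest concentration with no visible growth.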

In series [2] the test system is Vero. In words: (§1) Cytotoxicity against african green monkey Vero cells assessed as growth inhibition at 10 times MIC after 24 hrs by MTS assay. The conditions noted are these: chlorocebus sabaeus, vero, 24 h. The format is cell-based. The procedure, abridged: (§2)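 Vero cells or mouse bone-marrow-derived macrophages plated at 20,000 cells/well and allowed to adhere overnight (37 °C, 5% CO2). Compounds added at several concentrations for 24 h, then MTS for 2 h, with OD read at 490 nm. IC50 is the concentration giving 50% viability loss; a compound counts as toxic if IC50 ≤10× MIC.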
A general note: Tetrazolium dyes change colour on reduction, which living cells bring about.

Series [3] in a line: Cytotoxicity against mouse BMDM cells assessed as growth inhibition at 10 times MIC after 24 hrs by MTS assay. The format is cell-based. In short, it runs like this: as §2
For series [4], the system named is Mycobacterium tuberculosis. In words: Ex-vivo antitubercular activity against Mycobacterium tuberculosis H37Rv infected in mouse BMDM cells assessed as reduction in intracellular bacterial level after 4 days at 5 times MIC. It is filed as functional. Also noted: scale not given: the % may be the effect or the level left.
Series [5] relates to Mycobacterium tuberculosis. In words: Antitubercular activity against Mycobacterium tuberculosis H37Rv infected in Swiss mouse infected assessed as mouse survival at 100 mg/kg/day, po for 28 days measured on day 30 post infection. It is filed as functional. In short, it runs like this:
(§3)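 Outbred Swiss mice infected i.v. with H37Rv at 10^7 CFU/mouse, in groups of 6–8. Daily oral dosing for 28 days: test compounds at 100 mg/kg in peanut oil, or isoniazid at 25 mg/kg. Percent survivors and mean survival time were recorded on day 30 and day 40.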

Series [6] deals with Mycobacterium tuberculosis. In words: Antitubercular activity against Mycobacterium tuberculosis H37Rv infected in Swiss mouse infected assessed as mean survival time of mouse at 100 mg/kg/day, po for 28 days measured on day 30 post infection. The format is functional. In short, it runs like this: as §3
The subject of series [7] is Mycobacterium tuberculosis. In words: Antitubercular activity against Mycobacterium tuberculosis H37Rv infected in Swiss mouse infected assessed as mouse survival at 100 mg/kg/day, po for 28 days measured on day 40 post infection. It is filed as functional. In short, it runs like this: as §3
Series [8] has as its system Mycobacterium tuberculosis. In words: Antitubercular activity against Mycobacterium tuberculosis H37Rv infected in Swiss mouse infected assessed as mean survival time of mouse survival at 100 mg/kg/day, po for 28 days measured on day 40 post infection. It is filed as functional. The procedure, abridged:
as §3

In series [9] the test system is Mycobacterium tuberculosis. In words: Antitubercular activity against Mycobacterium tuberculosis H37Rv infected in Swiss mouse assessed as inhibition of viable bacterial counts in lungs at 100 mg/kg, po for 28 days measured on day 30 post infection. The format is functional.
Series [10] relates to Mus musculus. In words: Antitubercular activity against Mycobacterium tuberculosis H37Rv infected in Swiss mouse infected assessed as mouse survival at 25 mg/kg/day, po for 28 days measured on day 30 post infection. The format is functional. In short, it runs like this: as §3
For series [11], the system named is Mycobacterium tuberculosis. Briefly: Antitubercular activity against Mycobacterium tuberculosis H37Rv infected in Swiss mouse infected assessed as mean survival time of mouse at 25 mg/kg/day, po for 28 days measured on day 30 post infection. It is filed as functional. The procedure, abridged: as §3
Series [12] deals with Mycobacterium tuberculosis. Briefly: Antitubercular activity against Mycobacterium tuberculosis H37Rv infected in Swiss mouse infected assessed as mouse survival at 25 mg/kg/day, po for 28 days measured on day 40 post infection. The format is functional. The procedure, abridged: as §3
Series [13] deals with Mycobacterium tuberculosis. In words: Antitubercular activity against Mycobacterium tuberculosis H37Rv infected in Swiss mouse assessed as inhibition of viable bacterial counts in lungs at 25 mg/kg, po for 28 days measured on day 30 post infection. The format is functional. The procedure, abridged: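 Outbred Swiss mice infected i.v. with H37Rv at 10^7 CFU/mouse, in groups of 6–8. Test compounds were given orally at 100 mg/kg daily for 28 days in peanut oil; isoniazid at 25 mg/kg for 28 days. On day 30, serial dilutions of lung homogenate were plated on 7H11 agar and colonies counted after 3–4 weeks at 37 °C. Result is % inhibition of lung CFU versus untreated controls.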

A short description of series [14]: as §1. The format is cell-based. The settings on record: chlorocebus sabaeus, Vero cells; read-out: GI. In short, it runs like this:
as §2

Structures are written as SMILES. Converted amounts (≈) assume the structure as drawn.

Broadly, the MIC is the lowest concentration found to suppress growth. Compound `O=C(/C=C/c1ccc(OCc2cc(Cl)ccc2Cl)cc1)c1ccc(-n2cncn2)cc1` gave an MIC in series [1] of over 25 µg/mL.

As a reminder, the inhibition in vivo is the share of the control response that was lost under treatment. Turning to `O=C(/C=C/c1ccc(OCc2ccc(Cl)cc2Cl)cc1)c1ccc(-n2ccnc2)cc1`, the minimal inhibitory concentration (MIC) in series [1] amounted to 3.12 µg/mL (≈ 6.94 µM). Besides, the Activity entry is reported as “Non-toxic” in [2], “Non-toxic” in series [3] and 99% in [4]. Further, the figures for the survival at 100 mg/kg/day in series [5] and in [7] were 100% and 83%, respectively. In addition, the MST in series [6] turned out to be 30 days; in [8], 38.5 days. Besides, the inhibition in vivo at 100 mg/kg in [9] is 13%.

The compound `O=C(/C=C/c1ccc(OCc2ccc(F)cc2F)cc1)c1ccc(-n2cncn2)cc1` returned a minimum inhibitory concentration (MIC) in [1] of 12.5 µg/mL (≈ 29.9 µM).

In series [1], `NNC(=O)c1ccncc1` [ISONIAZID] registered an MIC of 0.025 µg/mL (≈ 0.182 µM). For the same compound, the Activity entry in series [2] and in [3] was “Non-toxic” throughout. Besides, the survival at 25 mg/kg/day in [10] and in series [12] was 100% each time. Moreover, in [11], the MST is 30 days. In [13], the inhibition in vivo at 25 mg/kg was found to be 100%.

Regarding `O=C(/C=C/c1ccc(Oc2ccc(C(F)(F)F)cc2[N+](=O)[O-])cc1)c1ccc(-n2ccnc2)cc1`, the lowest concentration to inhibit growth in series [1] (MIC) was 12.5 µg/mL (≈ 26.1 µM).

Take `O=C(/C=C/c1ccc(-n2ccnc2)cc1)c1ccc(-n2ccnc2)cc1`: the minimum inhibitory concentration (MIC) in series [1] is over 25 µg/mL.

As for `O=C(/C=C/c1ccc(-n2cncn2)cc1)c1ccc(OCc2ccc(Cl)cc2Cl)cc1`, in [1], the minimum inhibitory concentration (MIC) was over 25 µg/mL.

`O=C(/C=C/c1ccc(OCc2ccc(Cl)cc2Cl)cc1)c1ccc(OCc2ccc(Cl)cc2Cl)cc1` displayed a minimal inhibitory concentration (MIC) in [1] of over 25 µg/mL.

On to `O=C(/C=C/c1ccc(-n2cncn2)cc1)c1ccc(-n2cncn2)cc1`, for which the MIC in [1] was over 25 µg/mL.

Compound `O=C(/C=C/c1ccc(OCc2cc(F)ccc2F)cc1)c1ccc(-n2cncn2)cc1` had an MIC in [1] of over 25 µg/mL.

In series [1], `O=C(/C=C/c1ccc(-n2ccnc2)cc1)c1ccc(OCc2ccc(F)cc2F)cc1` came in with an MIC of 1.56 µg/mL (≈ 3.75 µM). The results for the Activity result in series [2], in series [3] and in series [4] were “Non-toxic”, “Non-toxic” and 71%, respectively. For the same compound, the survival at 100 mg/kg/day in series [5] and in series [7] was 100% in each case. For the same compound, the MST in series [6] amounted to 30 days; in [8], 40 days. Besides, the inhibition in vivo at 100 mg/kg in series [9] amounted to 40%.

Turning to `O=C(/C=C/c1ccc(OCc2cccc(Cl)c2)cc1)c1ccc(-n2ccnc2)cc1`, the MIC in [1] was 3.12 µg/mL (≈ 7.52 µM). Besides, the inhibition at 24 h, 10 times MIC in [14] stood at 50%.

The compound `O=C(/C=C/c1ccc(-n2ccnc2)cc1)c1ccc(OCc2cccc(Cl)c2)cc1` showed an MIC in [1] of 6.25 µg/mL (≈ 15.1 µM).

In [1], `O=C(/C=C/c1ccc(-n2ccnc2)cc1)c1ccc(OCc2cc(F)ccc2F)cc1` gave an MIC of 3.12 µg/mL (≈ 7.49 µM). The Activity result in [2] was “Non-toxic”; in series [3] it was “Non-toxic”; in [4] it was under 50%.

As to `O=C(/C=C/c1ccc(OCc2ccc(F)cc2F)cc1)c1ccc(-n2ccnc2)cc1`, the Activity in series [4] is on record as under 50%.

The compound `O=C(/C=C/c1ccc(-n2ccnc2)cc1)c1ccc(Oc2ccc(C(F)(F)F)cc2[N+](=O)[O-])cc1` registered an MIC in series [1] of 12.5 µg/mL (≈ 26.1 µM).

Compound `O=C(/C=C/c1ccc(-n2cncn2)cc1)c1ccc(OCc2cc(F)ccc2F)cc1` came in with an MIC in [1] of 3.12 µg/mL (≈ 7.47 µM). Besides, the inhibition at 24 h, 10 times MIC in [14] came to 50%.

With `O=C(/C=C/c1ccc(OCc2cc(Cl)ccc2Cl)cc1)c1ccc(-n2ccnc2)cc1`, inhibition of growth in series [1] (MIC) required 12.5 µg/mL (≈ 27.8 µM).

The compound `O=C(/C=C/c1ccc(-n2cncn2)cc1)c1ccc(OCc2cccc(Cl)c2)cc1` showed a minimum inhibitory concentration (MIC) in series [1] of 0.78 µg/mL (≈ 1.88 µM). Besides, the values for the Activity result in series [2], in [3] and in series [4] were “Non-toxic”, “Non-toxic” and under 50%, respectively.

In the case of `O=C(/C=C/c1ccc(-n2ccnc2)cc1)c1ccc(OCc2cc(Cl)ccc2Cl)cc1`, in series [1], inhibition of growth (MIC) required 3.12 µg/mL (≈ 6.94 µM). Also, in series [14], the inhibition at 24 h, 10 times MIC was determined as 50%.

As to `O=C(/C=C/c1ccc(OCc2cccc(Cl)c2)cc1)c1ccc(-n2cncn2)cc1`, it took 12.5 µg/mL (≈ 30.1 µM) to inhibit growth in series [1] (MIC).

Take `O=C(/C=C/c1ccc(-n2cncn2)cc1)c1ccc(OCc2cc(Cl)ccc2Cl)cc1`: in series [1], the MIC is over 25 µg/mL.

In [1], `O=C(/C=C/c1ccc(OCc2ccc(Cl)cc2Cl)cc1)c1ccc(-n2cncn2)cc1` showed a minimum inhibitory concentration (MIC) of 25 µg/mL (≈ 55.5 µM).

In turn, `O=C(/C=C/c1ccc(-n2cncn2)cc1)c1ccc(OCc2ccc(F)cc2F)cc1` came in with a minimal inhibitory concentration (MIC) in series [1] of 12.5 µg/mL (≈ 29.9 µM).

Compound `O=C(/C=C/c1ccc(-n2ccnc2)cc1)c1ccc(OCc2ccc(Cl)cc2Cl)cc1` yielded a minimum inhibitory concentration (MIC) in [1] of 1.56 µg/mL (≈ 3.47 µM). Besides, the values for the Activity entry in [2], in series [3] and in series [4] were “Non-toxic”, “Non-toxic” and under 50%, respectively.

Turning to `O=C(/C=C/c1ccc(-n2cncn2)cc1)c1ccc(Oc2ccc(C(F)(F)F)cc2[N+](=O)[O-])cc1`, inhibition of growth in series [1] (MIC) required 12.5 µg/mL (≈ 26 µM).

For the compound `O=C(/C=C/c1ccccc1)c1ccc(OCc2ccc(Cl)cc2Cl)cc1`, the MIC in series [1] was 12.5 µg/mL (≈ 32.6 µM).

(Values after ChEMBL document CHEMBL1821557, “Novel aryloxy azolyl chalcones with potent activity against Mycobacterium tuberculosis H37Rv” (Eur J Med Chem, 2011).)
